For 1 compound, Activity, IC50 and ΔTm results are on record in ChEMBL document CHEMBL1806443, “Novel imidazo[4,5-b]pyridine and triaza-benzo[c]fluorene derivatives: synthesis, antiproliferative activity and DNA binding studies” (Eur J Med Chem, 2011).

In test [1] the test system is MIA PaCa-2. As to the kind of experiment: Cell cycle arrest in human MIAPaCa2 cells assessed as accumulation at S phase at 10 uM after 48 hrs by propidium iodide staining based flow cytometeric analysis (reference value: 20.5 +/- 0.2%). It is filed as functional.
Another test deals with SW-620. As to the kind of experiment: Cell cycle arrest in human SW620 cells assessed as accumulation at G1 phase at 10 uM after 24 hrs by propidium iodide staining based flow cytometeric analysis (reference value: 29.3 +/- 1.5%). It counts as functional. On the technique in general: A flow cytometer gives signals particle by particle.
Test [2] concerns MIA PaCa-2. As to the kind of experiment: Cell cycle arrest in human MIAPaCa2 cells assessed as accumulation at G1 phase at 5 uM after 24 hrs by propidium iodide staining based flow cytometeric analysis (reference value: 51.2 +/- 2.7%). It counts as functional.
In a further test the test system is HEp-2. As to the kind of experiment: Antiproliferative activity against human Hep2 cells after 72 hrs by MTT assay. It counts as functional, cell-based. To be noted: Homo sapiens, HEp-2, 72 h. In a few lines: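 Monolayer cells in DMEM with 10% FBS, 2 mM L-glutamine, penicillin and streptomycin at 37 °C, 5% CO2. Seeded at 3000-6000 cells/well by doubling time on day 0. Five 10-fold dilutions (0.01–100 µM) were added and incubated 72 h. MTT read-out, converted to percentage growth. IC50 by linear regression between bracketing concentrations. Quadruplicate points, three independent experiments, ANOVA/Tukey p<0.05.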
Background: Tetrazolium assays rely on reduction of a dye to a coloured formazan, in cell work by metabolically active cells.

The subject of a further test is Nucleic Acid. As to the kind of experiment: Binding affinity to calf thymus DNA assessed as change in melting temperature at compound to polynucleotide ratio of 0.1 by UV-VIS spectroscopic analysis. It is filed as nucleic-acid assay. To be noted: Bos taurus. In a few lines:
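ct-DNA alone or with compound at set r = [compound]/[polynucleotide], in cacodylate buffer pH 7.0, I = 0.05 mol dm^-3. Absorbance at 260 nm followed against temperature, ligand absorbance subtracted, curves normalized. Tm is the transition midpoint, from the first-derivative maximum or by tangent method. ΔTm = Tm(complex) − Tm(free DNA), mean of ≥2 runs, error ±0.5 °C.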

The subject of test [3] is MIA PaCa-2. As to the kind of experiment: Induction of apoptosis in human MIAPaCa2 cells assessed as morphological change at 10 uM after 24 to 48 hrs by microscopic analysis. It counts as functional, cell-based. In short, it runs like this:
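Cells were seeded at 3 × 10^4 per well and exposed 24 h later to 1, 5 or 10 µM for 24 and 48 h. Apoptotic morphology (cell shrinkage, chromatin condensation) was scored by inverted light microscopy at 200× magnification.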

Usually pIC50 stands for −log10 of the IC50, conventionally taken in molar units. A high value points to a small IC50. In general, ΔTm refers to the shift of the melting midpoint relative to a reference.

SMILES strings stand for the structures. pIC50: −log10 of the molar value. Activity calls are given as the source filed them. The rule behind the calls is not given here.

With `Cl.c1cnc2nc3ccc4ccc(C5=NCCN5)cc4n3c2c1`, the Activity worked out at 56.9% with MIA PaCa-2 [1], 33.7% with SW-620 and 22.4% in the test with MIA PaCa-2 [2]. In the test with HEp-2, this compound had a pIC50 of 6.57. The ΔTm in the test with Nucleic Acid was found to be 2.7 °C. Also, the outcome with MIA PaCa-2 [3] was Active.
